Source: ChEMBL document CHEMBL4765441, “Design, synthesis and anti-cancer activity of pyrrole-imidazole polyamides through target-downregulation of c-kit gene expression” (Eur J Med Chem, 2020)
The source made the active and inactive calls. The rule behind the calls is not given here.

How the values were obtained:
SGC-7901 [1] = assay: Down regulation of c-kit gene expression in human SGC-7901 cells incubated for 36 hrs by Western blot analysis; type: functional, cell-based
Method in brief: (§1)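 Cells exposed to compound for 36 h, then lysed in RIPA and protein measured by BCA. 30 units of total protein separated by 10% SDS-PAGE, transferred to PVDF and blocked with 5% BSA. Primary antibodies, with β-tubulin as reference, at 4 °C; secondary 2 h; ECL detection. Bands quantified by densitometry, mean ± SD, n = 3.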

SGC-7901 [2] = assay: Induction of morphological changes in human SGC7901 cells assessed as cell detachment at 7.5 uM incubated for 36 hrs by microscopic analysis; type: functional, cell-based
Method in brief: (§2)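 Cells seeded at 2 × 10^5 per well and grown 24 h. Medium then replaced with compound-containing medium. After 36 h co-culture, morphology inspected by light microscopy.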

SGC-7901 [3] = assay: Induction of apoptosis in human SGC7901 cells assessed as viable cells at 7.5 uM incubated for 36 hrs by Annexin V-FITC/propidium iodide staining-based flow cytometric analysis (reference value: 93.2 %); type: functional; conditions: read-out: Activity
SGC-7901 [4] = assay: Down regulation of c-kit mRNA expression in human SGC-7901 cells at 7.5 uM incubated for 36 hrs by Western blot analysis; type: functional, cell-based; conditions: in the assay text read “RT-PCR analysis” for “Western blot analysis”
Method in brief: (§3)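 Cells treated for 36 h. Total RNA quantified by Nanodrop and checked on 1.5% agarose with ethidium bromide. 400 ng RNA per one-step RT-PCR with c-kit-specific primers; reverse transcription 30 min at 50 °C, then 2 min at 94 °C. Normalized to β-actin; semi-quantitative.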

SGC-7901 [5] = assay: Induction of apoptosis in human SGC7901 cells assessed as necrotic cells at 15 uM incubated for 36 hrs by Annexin V-FITC/propidium iodide staining-based flow cytometric analysis (reference value: 0.34 %); type: functional
A549 [6] = assay: Down regulation of c-kit gene expression in human A549 cells incubated for 36 hrs by Western blot analysis; type: functional, cell-based; method in brief: as §1
SGC-7901 [7] = assay: Inhibition of cell migration in human SGC7901 cells at 1.5 uM incubated for 48 hrs by inverted fluorescence microscope based scratch wound healing assay; type: functional
Method in brief: (§4)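 20 × 10^4 cells per well grown to 80% confluence. Wound scratched with a pipette tip, washed twice with PBS and photographed under an inverted fluorescence microscope. Cells then held in serum-free medium with compound for 48 h. Migration measured as distance moved from the wound edge; mean ± SD, n = 3.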

SGC-7901 [8] = assay: Induction of apoptosis in human SGC7901 cells assessed as early apoptotic cells at 7.5 uM incubated for 36 hrs by Annexin V-FITC/propidium iodide staining-based flow cytometric analysis (reference value: 2.74 %); type: functional
A549 [9] = assay: Induction of morphological changes in human A549 cells assessed as membrane bulge at 15 uM incubated for 36 hrs by microscopic analysis; type: functional, cell-based; method in brief: as §2
[10] = Drug localization in nucleus of human SGC-7901 cells incubated for 24 hrs by Hoechst-33342 staining based confocal laser scanning microscopic analysis; type: ADME, subcellular; conditions: sgc-7901, 24 h
Method in brief: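 SGC-7901 cells cultured 24 h, then given fluorescein-labeled polyamide (1.0, unit unclear) for 4 h. Medium replaced and culture continued 20 h. Live cells viewed at ×300, then fixed in 4% paraformaldehyde for 10 min. Nuclei stained with Hoechst 33342 for 5 min, PBS-washed, imaged by confocal laser scanning microscopy.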

A549 [11] = assay: Induction of apoptosis in human A549 cells assessed as viable cells at 7.5 uM incubated for 36 hrs by Annexin V-FITC/propidium iodide staining-based flow cytometric analysis (reference value: 97.9 %); type: functional; conditions: read-out: Activity
GISTT1 [12] = assay: Down regulation of c-kit gene expression at transcriptional level in human GIST-T1 cells; type: functional, cell-based
A549 [13] = assay: Induction of apoptosis in human A549 cells assessed as early apoptotic cells at 15 uM incubated for 36 hrs by Annexin V-FITC/propidium iodide staining-based flow cytometric analysis (reference value: 1.41 %); type: functional
SGC-7901 [14] = assay: Induction of morphological changes in human SGC7901 cells assessed as apoptotic body formation at 7.5 uM incubated for 36 hrs by microscopic analysis; type: functional, cell-based; method in brief: as §2
A549 [15] = assay: Induction of morphological changes in human A549 cells assessed as cell detachment at 15 uM incubated for 36 hrs by microscopic analysis; type: functional, cell-based; method in brief: as §2
A549 [16] = assay: Induction of apoptosis in human A549 cells assessed as necrotic cells at 15 uM incubated for 36 hrs by Annexin V-FITC/propidium iodide staining-based flow cytometric analysis (reference value: 0.31 %); type: functional
A549 [17] = assay: Down regulation of c-kit mRNA expression in human A549 cells at 7.5 uM incubated for 36 hrs by Western blot analysis; type: functional, cell-based; conditions: in the assay text read “RT-PCR analysis” for “Western blot analysis”; method in brief: as §3
SGC-7901 [18] = assay: Antiproliferative activity against human SGC7901 cells assessed as reduction in cell viability incubated for 48 hrs by xCELLigence RTCA; type: functional, cell-based; conditions: SGC-7901, 48 h
SGC-7901 [19] = assay: Induction of apoptosis in human SGC7901 cells assessed as late apoptotic cells at 7.5 uM incubated for 36 hrs by Annexin V-FITC/propidium iodide staining-based flow cytometric analysis (reference value: 3.69 %); type: functional
GISTT1 [20] = assay: Down regulation of c-kit gene expression at translational level in human GIST-T1 cells at 5 uM; type: functional, cell-based
SGC-7901 [21] = assay: Induction of morphological changes in human SGC7901 cells assessed as appearance of round shaped cells at 7.5 uM incubated for 36 hrs by microscopic analysis; type: functional, cell-based; method in brief: as §2
A549 [22] = assay: Induction of apoptosis in human A549 cells assessed as necrotic cells at 7.5 uM incubated for 36 hrs by Annexin V-FITC/propidium iodide staining-based flow cytometric analysis (reference value: 0.31 %); type: functional
A549 [23] = assay: Induction of apoptosis in human A549 cells assessed as late apoptotic cells at 15 uM incubated for 36 hrs by Annexin V-FITC/propidium iodide staining-based flow cytometric analysis (reference value: 0.41 %); type: functional
SGC-7901 [24] = assay: Induction of apoptosis in human SGC7901 cells assessed as necrotic cells at 7.5 uM incubated for 36 hrs by Annexin V-FITC/propidium iodide staining-based flow cytometric analysis (reference value: 0.34 %); type: functional
GISTT1 [25] = assay: Antiproliferative activity against human GIST-T1 cells; type: functional, cell-based
A549 [26] = assay: Induction of apoptosis in human A549 cells assessed as early apoptotic cells at 7.5 uM incubated for 36 hrs by Annexin V-FITC/propidium iodide staining-based flow cytometric analysis (reference value: 1.41 %); type: functional
Bel-7402 = assay: Antiproliferative activity against human Bel-7402 cells assessed as reduction in cell viability incubated for 48 hrs by xCELLigence RTCA; type: functional, cell-based; conditions: Bel-7402, 48 h
SGC-7901 [27] = assay: Induction of apoptosis in human SGC7901 cells assessed as early apoptotic cells at 15 uM incubated for 36 hrs by Annexin V-FITC/propidium iodide staining-based flow cytometric analysis (reference value: 2.74 %); type: functional
A549 [28] = assay: Inhibition of cell migration in human A549 cells at 1.5 uM incubated for 48 hrs by inverted fluorescence microscope based scratch wound healing assay; type: functional; method in brief: as §4
MKN-45 = assay: Antiproliferative activity against human MKN-45 cells assessed as reduction in cell viability incubated for 48 hrs by xCELLigence RTCA; type: functional, cell-based; conditions: MKN-45, 48 h

CC(=O)Nc1cn(C)c(C(=O)Nc2cn(C)c(C(=O)Nc3cc(C(=O)Nc4cn(C)c(C(=O)NCCC(=O)Nc5cn(C)c(C(=O)Nc6cn(C)c(C(=O)NCC[C@@H](N)C(=O)Nc7cc(C(=O)Nc8cc(C(=O)NC[C@@H](O)CC(=O)Nc9cc(C(=O)Nc%10cn(C)c(C(=O)Nc%11cc(C(=O)Nc%12cc(C(=O)NCCC(=O)NCCCN(C)C)n(C)c%12)n(C)c%11)n%10)n(C)c9)n(C)c8)n(C)c7)n6)n5)n4)n(C)c3)n2)n1.Cl.Cl
Activity (SGC-7901 [1]): Dose-dependent effect
Activity (SGC-7901 [2]): Active
viability at 7.5 µM (SGC-7901 [3]): 56.4%
Activity (SGC-7901 [4]): Active
Activity (SGC-7901 [5]): 1.83%
Activity (A549 [6]): Dose-dependent effect
inhibition at 1.5 µM (SGC-7901 [7]): 85.7%
Activity (SGC-7901 [8]): 32.4%
Activity (A549 [9]): Active
Drug uptake [10]: Active
viability at 7.5 µM (A549 [11]): 60.5%
Activity (GISTT1 [12]): Active
Activity (A549 [13]): 28.9%
Activity (SGC-7901 [14]): Active
Activity (A549 [15]): Active
Activity (A549 [16]): 0.12%
Activity (A549 [17]): Active
IC50 (SGC-7901 [18]): 2.96 µM
Activity (SGC-7901 [19]): 10.2%
Activity (GISTT1 [20]): Active
Activity (SGC-7901 [21]): Active
Activity (A549 [22]): 2.76%
Activity (A549 [23]): 19.6%
Activity (SGC-7901 [24]): 0.92%
Activity (GISTT1 [25]): Active
Activity (A549 [26]): 22.7%
IC50 (Bel-7402): 11.2 µM
Activity (SGC-7901 [27]): 41.7%
inhibition at 1.5 µM (A549 [28]): 83.8%
IC50 (MKN-45): 7.41 µM
